Assay results published in ChEMBL document CHEMBL1136355, “Benzyl vinylogous amide substituted aryldihydropyridazinones and aryldimethylpyrazolones as potent and selective PDE3B inhibitors” (Bioorg Med Chem Lett, 2003).

Columns and labels:
[1] = molecular target: cGMP-inhibited 3',5'-cyclic phosphodiesterase 3A (Homo sapiens, UniProt Q14432); assay: Inhibitory concentration required to inhibit human phosphodiesterase 3A expressed in Escherichia coli
How it was run: (§1)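 PDE3A and PDE3B made in E. coli BL21(DE3) pLysS after IPTG induction. Soluble extract ammonium sulfate-precipitated (50% saturation), dialysed, partially purified on DEAE Sepharose with a 70–250 mM NaCl gradient. IC50 is the mean of two or more experiments.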

[2] = molecular target: cGMP-inhibited 3',5'-cyclic phosphodiesterase 3B (Homo sapiens, UniProt Q13370); assay: Inhibitory concentration required to inhibit human phosphodiesterase 3B expressed in Escherichia coli; how it was run: as §1
[3] = Plasma clearance in rat after intravenous administration at a concentration 0.5 mg/kg; type: ADME, organism-based; parameters: dose 0.5 mg/kg, route intravenous
How it was run: (§2)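 Rat pharmacokinetics after a 0.5 mg/kg intravenous dose; half-life and clearance derived from blood levels.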

Rattus norvegicus [4] = assay: Area under curve was determined in rat after oral administration at a concentration 1 mg/kg; type: ADME, organism-based; parameters: dose 1 mg/kg, route oral; settings: in vivo
How it was run: (§3)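 Rats dosed orally at 1.0 mg/kg. Blood levels were measured, and AUC was normalized and compared with iv exposure to give oral bioavailability.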

Rattus norvegicus [5] = assay: Maximal blood pressure decrease in rats at 0.1 mg/kg dose for 60 min; type: functional
How it was run: (§4)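 Anesthetized rats given increasing intravenous doses (0.01–0.1 mg/kg). Mean arterial pressure recorded from 5 min to 60 min post-dose; decrease expressed as percentage.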

[6] = Oral bioavailability was determined in rat after oral administration at a concentration 1 mg/kg; type: ADME, organism-based; settings: in vivo; how it was run: as §3
Rattus norvegicus [7] = assay: In vivo plasma glycerol increase in anesthetized rat at 1 mg/kg iv dose for 90 min; type: functional; settings: 1 h, in the assay text read “60 min” for “90 min”
How it was run: (§5)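 Anesthetized rats given compound by intravenous infusion (1.0 mg/kg). Plasma glycerol increase over vehicle followed over a 90 min period, with a reading at 60 min taken as an index of lipolysis.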

Rattus norvegicus [8] = assay: Maximal blood pressure decrease in rats at 0.02 mg/kg dose for 60 min; type: functional; how it was run: as §4
Rattus norvegicus [9] = assay: Increased metabolic rate in male rats for 8-h period after 3 mg/kg dose; type: functional
How it was run: (§6)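 Male rats dosed orally at 1, 3 and 10 mg/kg. Metabolic rate monitored over 8 h post-dose and expressed as percentage increase in thermogenesis over the pre-dose rate.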

[10] = Half life in rat after intravenous administration at a concentration 0.5 mg/kg; type: ADME, organism-based; parameters: dose 0.5 mg/kg, route intravenous; settings: in vivo; how it was run: as §2
Rattus norvegicus [11] = assay: In vivo plasma glycerol increase in anesthetized rat at 1 mg/kg iv dose for 60 min; type: functional; settings: 1 h; how it was run: as §5
Rattus norvegicus [12] = assay: Increased metabolic rate in male rats for 8-h period after 10 mg/kg dose; type: functional; how it was run: as §6
[13] = molecular target: Phosphodiesterase 3 (Homo sapiens) (UniProt Q14432+Q13370); assay: Relative inhibition of Phosphodiesterase 3A and Phosphodiesterase 3B; type: protein assay
How it was run: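 PDE3A and PDE3B expressed in E. coli BL21 (DE3) pLysS after IPTG induction, ammonium sulfate precipitated, partially purified on DEAE Sepharose. Activity measured by [3H]cAMP SPA assay in 50 mM Tris pH 7.5, 8.3 mM MgCl2, 1.7 mM EGTA, 10 nM [3H]cAMP, room temperature, 2–15 min. IC50s on each isoform are means of two or more experiments.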

Chain of cGMP-inhibited 3',5'-cyclic phosphodiesterase 3B (Q13370 whole entry): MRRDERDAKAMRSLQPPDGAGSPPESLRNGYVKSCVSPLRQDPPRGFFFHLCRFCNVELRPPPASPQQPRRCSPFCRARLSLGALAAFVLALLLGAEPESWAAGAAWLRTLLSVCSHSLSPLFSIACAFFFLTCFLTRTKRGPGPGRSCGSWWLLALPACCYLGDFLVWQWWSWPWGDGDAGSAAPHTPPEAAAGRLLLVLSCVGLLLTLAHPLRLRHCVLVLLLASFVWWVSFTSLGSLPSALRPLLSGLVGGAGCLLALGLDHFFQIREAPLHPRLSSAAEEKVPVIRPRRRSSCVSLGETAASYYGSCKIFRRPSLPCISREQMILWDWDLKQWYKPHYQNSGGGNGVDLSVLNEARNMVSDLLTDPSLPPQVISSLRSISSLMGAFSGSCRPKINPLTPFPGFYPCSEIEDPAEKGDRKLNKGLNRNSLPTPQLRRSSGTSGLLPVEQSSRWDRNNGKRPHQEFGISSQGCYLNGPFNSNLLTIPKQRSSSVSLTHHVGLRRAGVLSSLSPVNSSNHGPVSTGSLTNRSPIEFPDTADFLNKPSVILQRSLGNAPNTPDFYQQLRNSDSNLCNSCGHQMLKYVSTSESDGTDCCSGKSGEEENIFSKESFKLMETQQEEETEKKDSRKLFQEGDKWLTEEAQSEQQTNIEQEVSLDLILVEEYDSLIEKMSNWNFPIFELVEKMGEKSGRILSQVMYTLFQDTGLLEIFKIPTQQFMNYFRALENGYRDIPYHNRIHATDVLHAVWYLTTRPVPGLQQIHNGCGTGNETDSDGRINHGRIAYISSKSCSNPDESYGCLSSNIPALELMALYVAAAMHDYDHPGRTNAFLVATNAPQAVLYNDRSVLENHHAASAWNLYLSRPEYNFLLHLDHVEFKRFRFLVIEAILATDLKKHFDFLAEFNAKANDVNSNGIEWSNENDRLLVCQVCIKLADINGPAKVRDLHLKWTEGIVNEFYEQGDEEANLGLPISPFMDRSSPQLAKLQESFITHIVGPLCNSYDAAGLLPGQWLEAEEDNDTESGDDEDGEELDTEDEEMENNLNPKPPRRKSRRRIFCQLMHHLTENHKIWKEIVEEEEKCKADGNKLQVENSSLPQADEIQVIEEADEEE
Chain of cGMP-inhibited 3',5'-cyclic phosphodiesterase 3A (Q14432 whole entry): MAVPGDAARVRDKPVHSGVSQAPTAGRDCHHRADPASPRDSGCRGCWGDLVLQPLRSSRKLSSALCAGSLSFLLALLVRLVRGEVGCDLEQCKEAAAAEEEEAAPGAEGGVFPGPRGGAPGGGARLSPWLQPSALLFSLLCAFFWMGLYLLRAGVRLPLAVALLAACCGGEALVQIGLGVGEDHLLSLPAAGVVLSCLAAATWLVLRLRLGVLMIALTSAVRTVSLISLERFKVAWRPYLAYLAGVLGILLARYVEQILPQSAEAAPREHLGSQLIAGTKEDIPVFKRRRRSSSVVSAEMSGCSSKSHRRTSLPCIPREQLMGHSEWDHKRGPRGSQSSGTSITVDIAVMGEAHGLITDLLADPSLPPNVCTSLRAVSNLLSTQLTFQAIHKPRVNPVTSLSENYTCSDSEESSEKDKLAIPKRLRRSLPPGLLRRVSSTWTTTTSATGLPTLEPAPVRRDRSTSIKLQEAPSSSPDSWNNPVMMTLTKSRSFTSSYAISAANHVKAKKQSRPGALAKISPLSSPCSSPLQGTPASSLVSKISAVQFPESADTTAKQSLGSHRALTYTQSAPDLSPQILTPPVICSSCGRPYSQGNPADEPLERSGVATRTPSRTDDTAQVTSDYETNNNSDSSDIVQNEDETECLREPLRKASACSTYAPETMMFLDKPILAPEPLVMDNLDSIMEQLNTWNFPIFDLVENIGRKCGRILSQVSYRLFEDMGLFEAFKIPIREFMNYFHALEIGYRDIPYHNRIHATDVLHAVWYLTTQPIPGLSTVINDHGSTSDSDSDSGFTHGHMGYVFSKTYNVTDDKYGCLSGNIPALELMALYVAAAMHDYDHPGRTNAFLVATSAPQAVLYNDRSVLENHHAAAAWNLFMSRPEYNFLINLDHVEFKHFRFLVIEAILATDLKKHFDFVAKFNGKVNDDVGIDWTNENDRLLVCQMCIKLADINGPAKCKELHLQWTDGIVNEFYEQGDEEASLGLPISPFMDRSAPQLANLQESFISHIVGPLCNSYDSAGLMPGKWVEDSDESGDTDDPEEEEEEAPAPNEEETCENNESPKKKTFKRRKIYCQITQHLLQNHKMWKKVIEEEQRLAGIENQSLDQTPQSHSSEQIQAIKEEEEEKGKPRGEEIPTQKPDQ

Structure (SMILES) | IC50 [1] [nM] | IC50 [2] [nM] | other results
COc1ccccc1CC1=C(Nc2ccc(C3=NNC(=O)CC3C)cc2)CCCC1=O (stereo not drawn) | 0.39 | 0.13 | 
CC1CC(=O)NN=C1c1ccc(NC2=C(Cc3ccc([N+](=O)[O-])cc3)C(=O)CCC2)cc1 (stereo not drawn) | 24 | 5.5 | 
CC1=C(Nc2ccc(C3=NNC(=O)C[C@H]3C)cc2)CCCC1=O | 44 | 8.8 | 
C[C@@H]1CC(=O)NN=C1c1ccc(NC2=C(Cc3ccccc3)C(=O)CCC2)cc1 | 1.3 | 0.19 | clearance [3]: 6.8 mL/min/kg; AUC (Rattus norvegicus [4]): 3.6 µM·h; Max decrease (Rattus norvegicus [5]): 40%; bioavailability [6]: 61%; ED50 (Rattus norvegicus [7]): 0.6 mg/kg; Max decrease (Rattus norvegicus [8]): 20%; Metabolic rate (Rattus norvegicus [9]): 14%; half-life [10]: 1 h; ED50 (Rattus norvegicus [11]): 0.6 mg/kg; Metabolic rate (Rattus norvegicus [12]): 21%
CC1(C)C(=O)NN=C1c1ccc(NC2=C(Cc3cccc(F)c3)C(=O)CCC2)cc1F | 43 | 5.6 | 
CC1CC(=O)NN=C1c1ccc(NC2=C(Cc3cccc(F)c3)C(=O)CCC2)cc1 (stereo not drawn) | 2.8 | 0.7 | 
CC1CC(=O)NN=C1c1ccc(NC(=O)OCc2ccccc2)cc1 (stereo not drawn) | 2.9 | 1 | 
C[C@@H]1CC(=O)NN=C1c1ccc(NC(=O)c2ccccc2C(F)(F)F)cc1 | 15 | 5 | 
CC1CC(=O)NN=C1c1ccc(NC2=C(Cc3cccc([N+](=O)[O-])c3)C(=O)CCC2)cc1 (stereo not drawn) | 3.1 | 0.94 | 
Cc1cc(C2=NNC(=O)CC2C)ccc1/N=C1\CCCC(O)=C1Cc1ccccc1 (stereo not drawn) | 3.7 | 0.61 | 
CC1(C)C(=O)NN=C1c1ccc(NC2=C(Cc3cccc(C#N)c3)C(=O)CCC2)cc1F | 69 | 3.2 | 
CC1(C)C(=O)NN=C1c1ccc(NC2=C(Cc3ccccc3F)C(=O)CCC2)cc1F | 16 | 1.1 | 
CC1CC(=O)NN=C1c1ccc(NC2=C(Cc3cccc(I)c3)C(=O)CCC2)cc1 (stereo not drawn) | 0.33 | 0.11 | 
CC1(C)C(=O)NN=C1c1ccc(NC2=C(Cc3cccc([N+](=O)[O-])c3)C(=O)CCC2)cc1F | 150 | 4.5 | Selectivity [13]: 33
Cc1cc(NC2=C(Cc3ccccc3)C(=O)CCC2)ccc1C1=NNC(=O)CC1C (stereo not drawn) | 22 | 2.6 | 
CC1(C)C(=O)NN=C1c1ccc(NC2=C(Cc3ccccc3Cl)C(=O)CCC2)cc1F | 7.2 | 0.53 | 
CCc1cc(NC2=C(Cc3ccccc3)C(=O)CCC2)ccc1C1=NNC(=O)CC1C (stereo not drawn) | 101 | 21 | 
COc1ccc(CC2=C(Nc3ccc(C4=NNC(=O)CC4C)cc3)CCCC2=O)cc1 (stereo not drawn) | 2.3 | 0.7 | 

Structure (SMILES) | IC50 [1] [nM] | IC50 [2] [nM] | other results
CC1CC(=O)NN=C1c1ccc(NC2=C(Cc3ccccc3)C(=O)CCC2)cc1F (stereo not drawn) | 1.6 | 0.24 | 
CC(=O)Nc1ccc(C2=NNC(=O)C[C@H]2C)cc1 | 96 | 37 | 
CC1CC(=O)NN=C1c1ccc(NC2=C(Cc3cccc(Br)c3)C(=O)CCC2)cc1 (stereo not drawn) | 0.94 | 0.3 | 
CC1(C)C(=O)NN=C1c1ccc(NC2=C(Cc3c(Cl)cccc3Cl)C(=O)CCC2)cc1F | 2.2 | 0.13 | 
CN(C(=O)CCCOc1ccc2[nH]c(=O)ccc2c1)C1CCCCC1 [CILOSTAMIDE] |  | 18 | 
CC1CC(=O)NN=C1c1cc(F)c(NC2=C(Cc3ccccc3)C(=O)CCC2)cc1F (stereo not drawn) | 1.6 | 0.62 | 
Cc1cc(NC2=C(Cc3cccc(C#N)c3)C(=O)CCC2)ccc1C1=NNC(=O)C1(C)C | 130 | 10 | 
CC1(C)C(=O)NN=C1c1ccc(NC2=C(Cc3ccccc3)C(=O)CCC2)cc1 | 53 | 10 | 
Cc1cc(NC2=C(Cc3ccccc3)C(=O)CCC2)ccc1C1=NNC(=O)C1(C)C | 38 | 4.8 | 
CC1(C)C(=O)NN=C1c1ccc(NC2=C(Cc3ccccc3)C(=O)CCC2)cc1F | 20 | 2.5 | 
CC1(C)C(=O)NN=C1c1ccc(NC2=C(Cc3cccc([N+](=O)[O-])c3)C(=O)CCC2)cc1Cl | 550 | 30 | 
CC1CC(=O)NN=C1c1ccc(/N=C2\CCCC(O)=C2Cc2ccccc2)c(F)c1 (stereo not drawn) | 1.2 | 0.26 | 
CC1(C)C(=O)NN=C1c1ccc(NC2=C(Cc3ccccc3Cl)C(=O)CCC2)cc1Cl | 77 | 6.3 | 
CC1(C)C(=O)NN=C1c1ccc(/N=C2\CCCC(O)=C2Cc2cccc(C#N)c2)c(F)c1F | 7.6 | 0.33 | Selectivity [13]: 23
CC1CC(=O)NN=C1c1ccc(NC2=C(Cc3ccccc3C(F)(F)F)C(=O)CCC2)cc1 (stereo not drawn) | 0.83 | 0.35 | 
CC1CC(=O)NN=C1c1ccc(NC2=C(Cc3ccccc3)C(=O)CCC2)cc1Cl (stereo not drawn) | 46 | 4.8 | 
CCOC(=O)Nc1ccc(C2=NNC(=O)C[C@H]2C)cc1 | 24 | 8.5 | 
CC1(C)C(=O)NN=C1c1ccc(NC2=C(Cc3ccc(F)cc3)C(=O)CCC2)cc1F | 63 | 3.1 | 
